Assay results as given in ChEMBL document CHEMBL4359883, “4(1H)-quinolone derivatives overcome acquired resistance to anti-microtubule agents by targeting the colchicine site of β-tubulin” (Eur J Med Chem, 2019).
Activity calls are given as the source filed them. The calls are words filed in the database; no cut-off is given here.

Assays:
[1] = system: NCI-H1975; assay: Antiproliferative activity against human NCI-H1975 cells assessed as reduction in cell viability after 72 hrs by MTS assay; assay type: functional, cell-based; conditions: NCI-H1975, 72 h
Summary of the method: (§1)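 Cells plated at 2000/well, cultured overnight, then exposed to a range of compound concentrations for 72 h. MTS reagent added for 1–4 h at 37 °C and absorbance read at 490 nm. Cultured in RPMI 1640 or DMEM with 10% heat-inactivated FBS under 5% CO2. Data are the mean of three determinations.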

[2] = Toxicity in Balb/c mouse xenografted with human NCI-H1975 cells assessed as serum BUN level at 4 mg/kg, ip administered 3 times per week for 25 days (reference value: 18.5 +/- 1.6 mg/dl); assay type: organism-based; conditions: in vivo, 600 h
[3] = Induction of apoptosis in human NHFB cells assessed as PARP cleavage at 40 nM after 24 to 72 hrs by immunoblotting analysis; assay type: cell-based; conditions: 0.04 µM
[4] = Toxicity in Balb/c mouse xenografted with human NCI-H1975 cells assessed as effect on body mass at 4 to 8 mg/kg, ip administered 3 times per week for 25 days; assay type: organism-based; conditions: in vivo, 600 h
Summary of the method: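 H1975 cells (2 × 10^6) injected subcutaneously into right flank of 6-week-old BALB/c nude mice; established tumors treated intraperitoneally with 4 or 8 mg/kg compound in DMSO, or DMSO, three times a week for 25 days (n = 6 per group). Body mass recorded before each injection.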

[5] = Toxicity in Balb/c mouse xenografted with human NCI-H1975 cells assessed as serum ALT level at 8 mg/kg, ip administered 3 times per week for 25 days (reference value: 36.6 +/- 5.9 IU/L); assay type: organism-based; conditions: in vivo, 600 h
[6] = Toxicity in Balb/c mouse xenografted with human NCI-H1975 cells assessed as serum creatinine level at 8 mg/kg, ip administered 3 times per week for 25 days (reference value: 0.14 +/- 0.02 mg/dl); assay type: organism-based; conditions: in vivo, 600 h
[7] = Toxicity in Balb/c mouse xenografted with human NCI-H1975 cells assessed as serum creatinine level at 4 mg/kg, ip administered 3 times per week for 25 days (reference value: 0.14 +/- 0.02 mg/dl); assay type: organism-based; conditions: in vivo, 600 h
[8] = Toxicity in Balb/c mouse xenografted with human NCI-H1975 cells assessed as serum BUN level at 8 mg/kg, ip administered 3 times per week for 25 days (reference value: 18.5 +/- 1.6 mg/dl); assay type: organism-based; conditions: in vivo, 600 h
[9] = Toxicity in Balb/c mouse xenografted with human NCI-H1975 cells assessed as serum AST level at 8 mg/kg, ip administered 3 times per week for 25 days (reference value: 122 +/- 14.5 IU/L); assay type: organism-based; conditions: in vivo, 600 h
[10] = Induction of apoptosis in human NHFB cells assessed as cleaved caspase 3 expression at 40 nM after 24 to 72 hrs by immunoblotting analysis; assay type: cell-based; conditions: 0.04 µM
[11] = target: Tubulin; assay: Binding affinity to tubulin (unknown origin) assessed as dissociation constant by SPR analysis; assay type: protein-complex assay, Homo sapiens
Summary of the method: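 Biotin-tubulin (50 µg/mL) captured on a streptavidin chip to about 3,000 RU, with remaining sites blocked by biocytin and a free flow cell as reference. Compound injected at different concentrations in HBS-EP+ (pH 7.4) at 25 °C. KD obtained from steady-state fitting.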

[12] = Induction of apoptosis in human NHFB cells assessed as cytochrome c release at 40 to 80 nM after 24 hrs by immunoblotting analysis; assay type: cell-based; conditions: 0.08 µM
[13] = Toxicity in Balb/c mouse xenografted with human NCI-H1975 cells assessed as serum ALT level at 4 mg/kg, ip administered 3 times per week for 25 days (reference value: 36.6 +/- 5.9 IU/L); assay type: organism-based; conditions: in vivo, 600 h
[14] = Toxicity in Balb/c mouse xenografted with human NCI-H1975 cells assessed as serum AST level at 4 mg/kg, ip administered 3 times per week for 25 days (reference value: 122 +/- 14.5 IU/L); assay type: organism-based; conditions: in vivo, 600 h
[15] = Cell cycle arrest in human NHFB cells assessed as effect on cell population at sub-G1 phase at 40 to 80 nM after 24 hrs by propidium iodide-staining based flow cytometry; assay type: ADME; conditions: 0.08 µM
Summary of the method: (§2)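 Cells treated for 24 h, then trypsinized and fixed overnight in ice-cold 70% ethanol. Stained for 30 min with propidium iodide (10 µg/mL) plus RNase (20 µg/mL), and DNA content measured by flow cytometry. Mean ± SD.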

[16] = Cell cycle arrest in human NHFB cells assessed as effect on cell population at G2/M phase at 40 to 80 nM after 24 hrs by propidium iodide-staining based flow cytometry; assay type: ADME; conditions: 0.08 µM; summary of the method: as §2
[17] = target: T1, Tubulin alpha (Homo sapiens) (UniProt P0DPH7+P68366+Q71U36+P68363+Q9BQE3+Q6PEY2+A6NHL2+Q9NY65); assay: Induction of microtubule depolymerization in human NCI-H1975 cells assessed as increase in alpha tubulin soluble form by immunoblot analysis; assay type: cell-based
Summary of the method: (§3)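 Lysate spun at 16,000 rpm for 15 min at room temperature. Soluble (monomer) and particulate (polymer) fractions immunoblotted for α-tubulin.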

[18] = target: T1, Tubulin alpha (Homo sapiens); assay: Induction of microtubule depolymerization in human CL1-0 cells assessed as increase in alpha tubulin soluble form by immunoblot analysis; assay type: cell-based; summary of the method: as §3
[19] = target: Tubulin (Sus scrofa) (UniProt P02554+P02550); assay: Inhibition of porcine tubulin at 5 uM in presence of GTP measured every minute for 1 hr by microplate reader analysis; assay type: protein assay
Sequence of Tubulin (Sus scrofa) (P02550 whole entry, looked up, the tested form may be a part): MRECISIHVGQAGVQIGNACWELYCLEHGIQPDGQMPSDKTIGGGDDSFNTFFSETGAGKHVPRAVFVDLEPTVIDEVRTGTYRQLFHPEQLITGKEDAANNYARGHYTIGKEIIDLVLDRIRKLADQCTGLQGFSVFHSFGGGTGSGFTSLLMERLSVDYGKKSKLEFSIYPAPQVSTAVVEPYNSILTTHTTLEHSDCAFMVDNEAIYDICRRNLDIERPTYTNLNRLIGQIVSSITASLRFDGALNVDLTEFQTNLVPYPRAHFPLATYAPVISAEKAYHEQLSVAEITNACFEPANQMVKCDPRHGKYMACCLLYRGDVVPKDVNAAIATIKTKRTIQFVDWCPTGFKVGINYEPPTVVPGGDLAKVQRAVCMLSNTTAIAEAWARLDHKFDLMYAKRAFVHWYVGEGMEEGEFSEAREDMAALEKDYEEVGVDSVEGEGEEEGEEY
Sequence of Tubulin (Sus scrofa) (P02554 whole entry, looked up, the tested form may be a part): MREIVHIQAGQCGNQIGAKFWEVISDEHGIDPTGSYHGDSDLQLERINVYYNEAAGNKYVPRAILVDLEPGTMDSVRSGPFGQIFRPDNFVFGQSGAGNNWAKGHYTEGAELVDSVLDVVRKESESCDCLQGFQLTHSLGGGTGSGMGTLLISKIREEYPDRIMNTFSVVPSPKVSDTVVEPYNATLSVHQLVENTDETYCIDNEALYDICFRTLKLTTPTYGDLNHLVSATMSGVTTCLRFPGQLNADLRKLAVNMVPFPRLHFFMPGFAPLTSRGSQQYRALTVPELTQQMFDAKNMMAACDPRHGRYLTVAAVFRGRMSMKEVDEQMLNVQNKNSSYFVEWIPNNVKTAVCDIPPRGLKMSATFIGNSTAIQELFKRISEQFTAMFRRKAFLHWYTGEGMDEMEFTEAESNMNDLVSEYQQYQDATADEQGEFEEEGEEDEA

[20] = target: T2, Tubulin (Homo sapiens) (UniProt P68371+Q9H4B7+P0DPH7+P68366+Q13509+Q71U36+P04350+Q3ZCM7+P07437+P68363+Q9BQE3+Q6PEY2+Q13885+Q9BVA1+Q9BUF5); assay: Binding affinity to tubulin (unknown origin) assessed as increase in Beta-col fragment production at 100 uM after 30 mins by coomassie brilliant blue staining based trypsin proteolysis assay; assay type: protein-complex assay
Summary of the method: (§4)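 Tubulin (1 mg/mL) preincubated with 100 µM compound for 30 min at 30 °C in 0.1 M MES, 1 mM MgCl2, 1 mM EGTA, pH 6.9. Trypsin added at 25 µg/mL (1:40 w/w) for 10 min on ice. Fragments resolved on 15% SDS-PAGE, stained with Coomassie and quantified by densitometry.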

[21] = Selectivity index, ratio of IC50 for human KB/VCR cells to IC50 for human KB cells; assay type: functional
[22] = Antiproliferative activity against human KBtax cells assessed as reduction in cell viability after 72 hrs by MTS assay; assay type: functional, cell-based; summary of the method: as §1
[23] = system: KB; assay: Antiproliferative activity against human KB cells assessed as reduction in cell viability after 72 hrs by MTS assay; assay type: functional, cell-based; summary of the method: as §1
[24] = target: T2, Tubulin (Homo sapiens); assay: Binding affinity to tubulin (unknown origin) assessed as reduction in Beta-colfragment production at 100 uM after 30 mins by coomassie brilliant blue staining based trypsin proteolysis assay; assay type: protein-complex assay; summary of the method: as §4
[25] = system: CCRF-CEM; assay: Antiproliferative activity against human CCRF-CEM cells assessed as reduction in cell viability after 72 hrs by MTS assay; assay type: functional, cell-based; summary of the method: as §1
[26] = Antiproliferative activity against human CCRF-CEM/VBL cells assessed as reduction in cell viability after 72 hrs by MTS assay; assay type: functional, cell-based; summary of the method: as §1
[27] = target: T2, Tubulin (Homo sapiens); assay: Binding affinity to tubulin (unknown origin) assessed as reduction in alpha-C fragment production at 100 uM after 30 mins by coomassie brilliant blue staining based trypsin proteolysis assay; assay type: protein-complex assay; summary of the method: as §4
[28] = Antiproliferative activity against human KB/VCR cells assessed as reduction in cell viability after 72 hrs by MTS assay; assay type: functional, cell-based; summary of the method: as §1
[29] = Selectivity index, ratio of IC50 for human KBtax cells to IC50 for human KB cells; assay type: functional
[30] = target: T2, Tubulin (Homo sapiens); assay: Binding affinity to tubulin (unknown origin) assessed as reduction in alpha-N fragment production at 100 uM after 30 mins by coomassie brilliant blue staining based trypsin proteolysis assay; assay type: protein-complex assay; summary of the method: as §4
[31] = Selectivity index, ratio of IC50 for human CCRF-CEM/VBL cells to IC50 for human CCRF-CEM cells; assay type: functional

CCOCc1ccc2[nH]c(-c3ccccc3)cc(=O)c2c1
IC50 [1]: 810 nM

CCOC(=O)c1ccc2[nH]c(-c3ccc(F)cc3)cc(=O)c2c1
IC50 [1]: 2100 nM

CCOC(=O)c1ccc2[nH]c(-c3cccc(O)c3)cc(=O)c2c1
IC50 [1]: 1950 nM

CCOC(=O)c1ccc2[nH]c(-c3cccc(OC)c3)cc(=O)c2c1
IC50 [1]: 44 nM

CCOC(=O)c1ccc2[nH]c(-c3ccc(OC)cc3)cc(=O)c2c1
IC50 [1]: 2200 nM

CCOC(=O)c1ccc2[nH]c(-c3ccccc3)cc(=O)c2c1
Activity [2]: 23.2 mg/dL
Activity [3]: Non-Toxic
Activity [4]: Non-Toxic
Activity [5]: 54.2 IU/L
Activity [6]: 0.17 mg/dL
Activity [7]: 0.26 mg/dL
Activity [8]: 20.9 mg/dL
Activity [9]: 170.8 IU/L
Activity [10]: Non-Toxic
Kd [11]: 13800 nM
Activity [12]: Non-Toxic
Activity [13]: 40.8 IU/L
Activity [14]: 138.7 IU/L
Activity [15]: Non-Toxic
Activity [16]: Non-Toxic

COC(=O)c1ccc2[nH]c(-c3ccccc3)cc(=O)c2c1
IC50 [1]: 207 nM

COC(=O)Nc1nc2cc(C(=O)c3cccs3)ccc2[nH]1
Activity [17]: Active
Activity [18]: Active
tubulin inhibition call (active/not active) [19]: Active
Activity [20]: Active

CC[C@]1(O)C[C@H]2CN(CCc3c([nH]c4ccccc34)[C@@](C(=O)OC)(c3cc4c(cc3OC)N(C=O)[C@H]3[C@@](O)(C(=O)OC)[C@H](OC(C)=O)[C@]5(CC)C=CCN6CC[C@]43[C@@H]65)C2)C1 [VINCRISTINE]
Ratio IC50 [21]: 163
IC50 [22]: 49 nM
IC50 [23]: 5 nM
Activity [24]: Active
IC50 [25]: 3 nM
tubulin inhibition call (active/not active) [19]: Active
IC50 [26]: 1320 nM
Activity [27]: Active
IC50 [28]: 817 nM
Ratio IC50 [29]: 9.8
Activity [30]: Active
Ratio IC50 [31]: 440
